Results as given in PMC5010496 (Cancer research, 2016).
Values belong to the molecule of their own block, whether it stands above or below them.

Experiments:
CAG myeloma cells = assay: Caspase3/7-GLO apoptosis assay, CAG; type: cell-based, human
Outline: (§1)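 Myeloma cells in complete medium were pre-treated for 1 hr with JNK inhibitor or DMSO vehicle, then given or not given 30 μM test peptide, for 9 hr total. Caspase 3/7 activity was read by Caspase3/7-GLO luminescence and expressed as fold increase over vehicle alone (set to 1.0).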

MM.1R myeloma cells = assay: Caspase3/7-GLO apoptosis assay, MM.1R; type: cell-based, human; conditions: MM.1R cells
Outline: as §1

HMEC-1 endothelial cells = assay: Cell growth assay, HMEC-1; type: cell-based, human; conditions: 30 μM peptide, 3 days
Outline: (§2)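 Endothelial cells (1–2 × 10^3/well) were grown in complete medium with 30 μM test peptide or its variant for 3 days at 37 °C, 7.5% CO2. Cell number was read by CellTiter-GLO and expressed as % increase relative to untreated cells.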

[1] = system: CAG, RPMI-8226, KMS-12, U266, MM.1R myeloma cells; assay: Cell growth assay, human myeloma cells; type: cell-based; conditions: three-day growth assay, relative to SSTNIGF1R
Outline: (§3)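 Myeloma cells (2.5 × 10^4/well) were grown in RPMI 1640 with 4 mM L-glutamine, 10% FBS and 0.05 mM β-mercaptoethanol; CAG cells also received 40 μg/mL Geneticin. Cells were grown with 30 μM test peptide or its variant for 3 days at 37 °C, 7.5% CO2. Cell number was read by CellTiter-GLO as % increase relative to untreated cells.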

[2] = target: IGF1R and αvβ5 integrin complex with Sdc1 (Homo sapiens, UniProt P06756+P08069+P18084); assay: Immunoprecipitation of Sdc1 with competing SSTN peptides; type: binding
IGF1R and αvβ5 integrin complex with Sdc1, sequence (P08069 31-736 limits assumed): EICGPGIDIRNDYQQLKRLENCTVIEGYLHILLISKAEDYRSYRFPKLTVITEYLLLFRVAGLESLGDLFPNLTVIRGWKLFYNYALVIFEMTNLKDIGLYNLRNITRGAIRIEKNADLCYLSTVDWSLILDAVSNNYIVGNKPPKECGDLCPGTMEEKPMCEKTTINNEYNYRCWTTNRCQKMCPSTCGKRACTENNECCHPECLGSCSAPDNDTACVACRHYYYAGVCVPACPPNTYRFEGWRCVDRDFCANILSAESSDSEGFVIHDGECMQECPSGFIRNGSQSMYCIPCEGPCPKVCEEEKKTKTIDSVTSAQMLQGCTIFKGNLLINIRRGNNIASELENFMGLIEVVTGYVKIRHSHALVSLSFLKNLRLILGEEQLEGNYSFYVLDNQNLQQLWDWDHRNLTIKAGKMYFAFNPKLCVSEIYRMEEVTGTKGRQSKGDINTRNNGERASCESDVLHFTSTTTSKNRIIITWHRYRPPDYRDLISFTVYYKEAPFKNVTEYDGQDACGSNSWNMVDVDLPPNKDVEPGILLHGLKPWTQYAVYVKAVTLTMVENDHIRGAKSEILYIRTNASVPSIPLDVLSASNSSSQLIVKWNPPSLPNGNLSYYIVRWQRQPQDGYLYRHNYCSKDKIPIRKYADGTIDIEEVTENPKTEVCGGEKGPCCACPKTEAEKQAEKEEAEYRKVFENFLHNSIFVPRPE
IGF1R and αvβ5 integrin complex with Sdc1, sequence (P08069 741-1367 limits assumed): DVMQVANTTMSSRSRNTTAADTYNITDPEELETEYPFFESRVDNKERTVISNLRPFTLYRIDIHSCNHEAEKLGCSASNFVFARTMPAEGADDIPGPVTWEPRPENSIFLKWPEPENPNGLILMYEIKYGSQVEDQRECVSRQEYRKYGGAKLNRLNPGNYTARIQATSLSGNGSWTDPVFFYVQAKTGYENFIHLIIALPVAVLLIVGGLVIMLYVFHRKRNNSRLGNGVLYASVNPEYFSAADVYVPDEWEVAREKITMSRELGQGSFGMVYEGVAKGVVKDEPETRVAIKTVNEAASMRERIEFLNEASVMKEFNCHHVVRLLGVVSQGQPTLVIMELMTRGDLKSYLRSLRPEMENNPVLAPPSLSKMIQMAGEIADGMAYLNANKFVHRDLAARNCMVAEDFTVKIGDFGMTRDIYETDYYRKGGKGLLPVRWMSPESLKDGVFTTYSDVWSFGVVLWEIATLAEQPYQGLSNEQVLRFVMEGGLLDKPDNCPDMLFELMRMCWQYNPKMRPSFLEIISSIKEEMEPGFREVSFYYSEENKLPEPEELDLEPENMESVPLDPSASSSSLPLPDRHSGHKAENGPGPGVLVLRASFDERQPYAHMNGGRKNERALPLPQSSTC
IGF1R and αvβ5 integrin complex with Sdc1, sequence (P06756 31-889 limits assumed): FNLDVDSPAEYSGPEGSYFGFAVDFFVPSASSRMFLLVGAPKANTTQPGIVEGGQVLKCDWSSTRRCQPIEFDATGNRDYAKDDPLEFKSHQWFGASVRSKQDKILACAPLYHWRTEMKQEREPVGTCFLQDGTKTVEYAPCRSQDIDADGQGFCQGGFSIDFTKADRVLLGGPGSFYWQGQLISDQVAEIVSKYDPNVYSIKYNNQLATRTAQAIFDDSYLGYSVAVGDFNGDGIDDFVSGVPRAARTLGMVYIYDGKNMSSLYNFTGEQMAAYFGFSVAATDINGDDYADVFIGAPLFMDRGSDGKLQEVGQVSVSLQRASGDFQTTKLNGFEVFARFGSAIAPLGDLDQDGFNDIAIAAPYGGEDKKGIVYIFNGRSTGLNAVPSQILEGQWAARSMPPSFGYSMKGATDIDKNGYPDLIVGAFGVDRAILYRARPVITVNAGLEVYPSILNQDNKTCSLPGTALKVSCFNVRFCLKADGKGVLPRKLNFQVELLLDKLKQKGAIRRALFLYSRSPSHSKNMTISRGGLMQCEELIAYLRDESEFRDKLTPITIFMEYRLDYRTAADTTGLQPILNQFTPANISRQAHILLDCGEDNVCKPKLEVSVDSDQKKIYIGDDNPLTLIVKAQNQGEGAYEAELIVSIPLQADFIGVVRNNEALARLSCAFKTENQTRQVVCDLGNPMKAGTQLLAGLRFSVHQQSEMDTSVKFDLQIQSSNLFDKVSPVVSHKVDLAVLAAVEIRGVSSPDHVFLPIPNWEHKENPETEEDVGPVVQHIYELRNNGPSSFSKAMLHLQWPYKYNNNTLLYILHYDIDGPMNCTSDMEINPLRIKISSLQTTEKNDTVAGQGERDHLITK
IGF1R and αvβ5 integrin complex with Sdc1, sequence (P06756 891-1048 limits assumed): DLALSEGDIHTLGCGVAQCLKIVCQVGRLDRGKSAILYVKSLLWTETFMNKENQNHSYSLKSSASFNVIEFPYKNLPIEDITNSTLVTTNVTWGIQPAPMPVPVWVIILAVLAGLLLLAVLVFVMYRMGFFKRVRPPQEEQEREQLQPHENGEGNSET
IGF1R and αvβ5 integrin complex with Sdc1, sequence (P18084 24-799): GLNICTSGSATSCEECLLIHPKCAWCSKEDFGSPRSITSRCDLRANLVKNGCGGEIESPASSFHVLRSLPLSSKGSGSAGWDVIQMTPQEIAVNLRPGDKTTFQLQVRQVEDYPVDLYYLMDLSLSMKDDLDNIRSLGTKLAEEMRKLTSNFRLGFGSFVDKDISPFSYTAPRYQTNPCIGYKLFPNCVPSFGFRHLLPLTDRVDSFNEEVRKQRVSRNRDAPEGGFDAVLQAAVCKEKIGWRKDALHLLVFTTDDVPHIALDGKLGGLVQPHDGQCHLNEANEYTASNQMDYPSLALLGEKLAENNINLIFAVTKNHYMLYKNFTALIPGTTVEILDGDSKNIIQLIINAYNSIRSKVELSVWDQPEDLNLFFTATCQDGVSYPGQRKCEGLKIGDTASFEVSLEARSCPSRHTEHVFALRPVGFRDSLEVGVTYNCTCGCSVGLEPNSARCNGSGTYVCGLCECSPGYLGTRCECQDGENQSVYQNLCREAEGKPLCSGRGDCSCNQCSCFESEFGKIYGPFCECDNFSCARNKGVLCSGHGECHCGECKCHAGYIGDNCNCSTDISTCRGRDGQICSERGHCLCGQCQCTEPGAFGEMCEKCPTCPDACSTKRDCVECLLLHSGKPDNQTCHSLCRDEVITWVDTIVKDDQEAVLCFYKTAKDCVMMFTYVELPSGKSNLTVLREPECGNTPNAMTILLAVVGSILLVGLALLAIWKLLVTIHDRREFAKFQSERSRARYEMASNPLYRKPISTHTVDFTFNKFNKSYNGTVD
Outline: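 CAG cell lysates from suspension culture were immunoprecipitated with isotype-matched control mIgG1 or mAbs to Sdc1 (B-A38), αvβ5 integrin (P1F6) and/or IGF1R (JBW902), in the presence of test peptide (1 μM) or a variant peptide (1, 3 or 10 μM). Precipitates were probed for Sdc1, IGF1R and αvβ5 integrin.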

HUVEC endothelial cells = assay: Cell growth assay, HUVEC; type: cell-based, human; conditions: 30 μM peptide, 3 days, Sdc1-positive HUVEC
Outline: as §2

CAG myeloma xenografts = assay: CAG myeloma xenograft growth and tumor angiogenesis in nude mice; type: in vivo, mouse; conditions: Alzet pump 3.65 mg/kg/day, 4 weeks
[3] = Peptide stability in bovine serum; type: in vitro ADME; conditions: data not shown
ASK1 = type: cell-based, human; conditions: CAG and MM.1R cells, 10 μM
Outline: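 ASK1 or Sdc1 was immunoprecipitated from cell lysates (0.5–1.0 mg input per sample), with or without competing test peptide. Lysis buffer contained protease and phosphatase inhibitors. Blots were probed for co-precipitated ASK1 and Sdc1, total ASK1, and phospho-ASK1 (pThr838/Thr845, pSer83, pSer966/Ser967).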

HUVECs = assay: Stress and apoptosis marker antibody array, HUVEC; type: cell-based, human; conditions: 30 μM, 24 hr
[4] = system: MCF10A breast epithelial cells; assay: Cell growth assay, MCF10A; type: cell-based, human; conditions: 3, 10 or 30 μM peptide, 3 days
Outline: (§4)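 Adherent cells (1–2 × 10^3/well) were grown with 3, 10 or 30 μM test peptide for 3 days at 37 °C. Carcinoma lines were kept in DMEM with 4 mM L-glutamine, 10% FBS and penicillin/streptomycin; SCC lines also received 1 μg/mL hydrocortisone. Cell number was read by CellTiter-GLO as % increase relative to untreated cells.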

P3X63Ag8 myeloma cells = assay: Cell growth assay, mouse myeloma cells; type: cell-based; conditions: 30 μM peptide, three-day treatment, complete medium
Outline: as §3

[5] = system: MDA-MB-231 breast carcinoma cells; assay: Stress and apoptosis marker antibody array, MDA-MB-231; type: cell-based, human; conditions: MDA-MB-231, 30 μM, up to 24 hr; compared with HUVEC response
Outline: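 MDA-MB-231 cells in complete medium were treated with or without 30 μM test peptide for 1, 3, 9 or 24 hr. Whole-cell lysates from equal cell equivalents were run on a stress and apoptosis signalling antibody array. Relative fluorescence at 700 nm was read per target, in two separate experiments.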

CAG cells = assay: ApoTox-GLO viability/apoptosis and TUNEL assay in CAG cells; type: cell-based, human; conditions: 24 hr
Outline: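 CAG cells (2.5 × 10^4/well) were grown in complete medium with 1–30 μM test peptide for 24 hr at 37 °C. Viability and caspase activation/apoptosis were read by ApoTox-GLO as % of untreated cells.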

[6] = system: CAG and MM.1R myeloma cells; assay: Stress and apoptosis marker antibody array, myeloma cells; type: cell-based, human; conditions: CAG and MM.1R cells, 30 μM, over 9 hr
[7] = system: UM-SCC47, SCC25, MDA-MB-468, MDA-MB-231, MCF-7 and SKBr3 carcinoma cells; assay: Cell growth assay, head and neck and breast carcinoma cell panel; type: cell-based, human; conditions: 3, 10 or 30 μM peptide, 3 days
Outline: as §4

[8] = Peptide stability in mouse serum; type: in vitro ADME; conditions: data not shown
HaCaT keratinocytes = assay: Cell growth assay, HaCaT; type: cell-based, human; conditions: 3, 10 or 30 μM peptide, 3 days
Outline: as §4

HUVEC(Sdc1−) = assay: Cell growth assay, HUVEC isolate lacking Sdc1; type: cell-based, human; conditions: 30 μM peptide, 3 days
Outline: as §2

[9] = 1 μM JNK-IN-8 with 30 μM SSTNIGF1R, 9 hr
[10] = 10 μM SP600125 with SSTNIGF1R, data not shown

Molecule: Cc1cc(NC(=O)c2cccc(NC(=O)/C=C/CN(C)C)c2)ccc1Nc1nccc(-c2cccnc2)n1 [JNK-IN-8]
block of SSTNIGF1R-induced caspase 3/7 activation (CAG myeloma cells; [9]): complete block | block of SSTNIGF1R-induced caspase 3/7 activation (MM.1R myeloma cells; [9]): complete block

Molecule: Oc1c2ccccc2c2c3c(cccc13)N=N2 [SP600125]
block of SSTNIGF1R-induced caspase 3/7 activation (CAG myeloma cells; [10]): Near identical results | block of SSTNIGF1R-induced caspase 3/7 activation (MM.1R myeloma cells; [10]): Near identical results

fold less effective than SSTNIGF1R at disrupting IGF1R capture by Sdc1 ([2]; myeloma cells, relative to SSTNIGF1R): 3–10 fold
Molecule: SSTNIGF1R-T: truncated synstatin peptide comprising amino acids 94–119 of Sdc1 (AGEKPEEGEPVLHVEAEPGFTARDKE)
growth of HMEC-1 endothelial cells (HMEC-1 endothelial cells): without effect | fold less effective than SSTNIGF1R at causing myeloma cell loss [1]: 3–10 fold | disruption of capture of IGF1R and αvβ5 integrin by Sdc1 ([2]; 1, 3 or 10 μM peptide, myeloma cell lysates): disrupts capture of IGF1R and αvβ5 integrin by Sdc1 | growth of HUVEC endothelial cells (HUVEC endothelial cells): without effect | effect on tumor angiogenesis (CAG myeloma xenografts; MECA-32 staining intensity): no significant effect

Molecule: SSTNIGF1R: peptide that inhibits IGF1R capture by Sdc1; comprised of amino acids 92–119 in mouse Sdc1 (LPAGEKPEEGEPVLHVEAEPGFTARDKE)
activity retained after incubation in bovine serum [3]: retains full activity | co-immunoprecipitation of ASK1 with Sdc1 (ASK1): prevented | apoptosis markers (antibody array) (HUVECs): Activation of the JNK pathway and caspase-3, and a reduction in levels of IkBα | growth of HMEC-1 endothelial cells (HMEC-1 endothelial cells): inhibits the growth | growth of non-transformed MCF10A breast epithelial cells [4]: unaffected | growth of mouse myeloma cells (P3X63Ag8 myeloma cells): significantly reduced | increase in caspase 3/7 activity relative to vehicle (CAG myeloma cells; 30 μM SSTNIGF1R alone, 9 hr): ~5 fold | apoptosis markers (antibody array) [5]: almost identical apoptotic response | apoptosis by TUNEL assay (CAG cells; 30 μM): DNA fragmentation | apoptosis: caspase activation (ApoTox-GLO) (CAG cells; 1–30 μM): executioner caspase activation | cell viability (ApoTox-GLO) (CAG cells; 1–30 μM): significant loss of viability | apoptosis markers (antibody array) [6]: increased phosphorylation of p53 (Ser15), activation of JNK and activation of caspase-3 | growth of head and neck and breast carcinoma cells [7]: reduced growth | activity retained after incubation in mouse serum [8]: retains full activity | growth of HUVEC endothelial cells (HUVEC endothelial cells): inhibits the growth | reduction of blood vessel density in residual tumors (CAG myeloma xenografts; MECA-32 staining intensity): over 90% | tumors eradicated (CAG myeloma xenografts; nude mice, CAG tumors, 8 tumors per cohort): 3 of the 8 | growth of non-transformed HaCaT keratinocytes (HaCaT keratinocytes): unaffected | growth of HUVEC isolate lacking Sdc1 (HUVEC(Sdc1−)): insensitive
